Results published in ChEMBL document CHEMBL1132718, “Design and synthesis of imidazoline derivatives active on glucose homeostasis in a rat model of type II diabetes. 2. Syntheses and biological activities of 1,4-dialkyl-, 1,4-dibenzyl, and 1-benzyl-4-alkyl-2-(4',5'-dihydro-1'H-imidazol-2'-yl)piperazines and isosteric analogues of imidazoline” (J Med Chem, 1999).

Tests used:
Rattus norvegicus [1] = assay: Percent of variation of glycemia value 30 mins after glucose administration by intraperitoneal dose of 100 uM/Kg to STZ rats compared to untreated rats; format: functional; set-up: unit: %
Outline: (§1)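 STZ-diabetic rats: 3-month-old male Wistar (250 g) given streptozotocin 35 mg/kg iv. Single ip dose of 100 µmol/kg, then iv glucose 0.5 g/kg for IVGTT. Read-outs: ΔG (glycemia increment over baseline integrated over 30 min), G30 (glycemia at 30 min), K (disappearance rate 5–30 min). Expressed as percent variation versus untreated STZ rats, normalized to nondiabetic controls; 4–8 rats per compound, ±SEM.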

Rattus norvegicus [2] = assay: Rate of glucose disappearance between 5 and 30 min after glucose administration with an intraperitoneal administration of 100 (umol/kg) to STZ rats; format: functional, organism-based
Outline: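 Three-month-old male Wistar rats (250 g) made diabetic with streptozotocin 35 mg/kg iv. Single ip dose of 100 µmol/kg, then IVGTT with glucose 0.5 g/kg iv. K is the rate of glucose disappearance between 5 and 30 min after the glucose load. Expressed as percent variation between treated and untreated diabetic rats, relative to nondiabetic controls. 4–8 rats per compound, ±SEM.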

Rattus norvegicus [3] = assay: Incremental glycemia values over baseline integrated over 30 min after glucose administration (iv) at a concentration 0.5 g/kg; format: functional; set-up: unit: %; outline: as §1
[4] = Partition coefficient (logP); format: physicochemical; settings: octanol/water
Rattus norvegicus [5] = assay: Percent of variation of glycemia value 30 mins after glucose administration with a peroral administration of 100 umol/kg to STZ rats; format: functional; set-up: unit: %
Outline: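 Oral (po) dosing at 100 µmol/kg in STZ rats (male Wistar, 3 months old, 250 g, streptozotocin 35 mg/kg iv), followed by IVGTT with glucose 0.5 g/kg iv. G30 (glycemia 30 min after the glucose load) is expressed as percent variation between treated and untreated STZ rats, relative to nondiabetic controls.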

Row | Compound | G30 (Rattus norvegicus [1]) | K (Rattus norvegicus [2]) | Delta G (Rattus norvegicus [3]) | logP [4] | G30 (Rattus norvegicus [5])
1 | C/N=C(/N)C1CN(Cc2ccccc2)CCN1Cc1ccccc1 (configuration not stated) | 62 | 60 | 50 |  | 
2 | CC(C)CN1CCN(CC(C)C)C(C2=NCCN2)C1 (configuration not stated) | 89 | 79 | 141 | 2.18 | 66
3 | CN1CCN(Cc2ccc(Cl)cc2Cl)C(CC2=NCCN2)C1 (configuration not stated) | 42 | 91 | 19 |  | 
4 | c1ccc(C(CC2=NCCN2)c2ccccn2)cc1 (configuration not stated) [MIDAGLIZOLE] | 121 |  | 32 |  | 
5 | C/N=C(/N)C1CN(C(C)C)CCN1C(C)C (configuration not stated) | 77 | 62 | 43 |  | 
6 | CC(C)CN1CCN(C)CC1C1=NCCN1 (configuration not stated) | 48 | 55 | 113 |  | 
7 | CC(C)N1CCN(C(C)C)C(C2=NCCN2)C1 (configuration not stated) | 89 | 47 | 138 | 1.15 | 73
8 | CN1CCN(Cc2ccc(Cl)cc2Cl)C(c2ncc[nH]2)C1 (configuration not stated) | 14 | 37 | 0 |  | 
9 | CN1CCN(c2ccccc2)C(C2=NCCN2)C1 (configuration not stated) | 28 | 39 | 6 |  | 
10 | CC(C)N1CCN(c2ccccc2)CC1C1=NCCN1 (configuration not stated) | 15 | 60 | 0 |  | 
11 | CN1CCN(C(C2CC2)C2CC2)C(C2=NCCN2)C1 (configuration not stated) | 55 | 47 | 101 |  | 
12 | CN1CCN(Cc2ccc(Cl)cc2Cl)C(C2=NCCN2)C1 (configuration not stated) | 112 |  | 105 | 2.21 | 64
13 | CN1CCN(Cc2ccc(Cl)cc2Cl)C(C2=NCCCN2)C1 (configuration not stated) | 30 | 38 | 47 |  | 
14 | C=CCN1CCN(CC(C)C)C(C2=NCCN2)C1 (configuration not stated) | 55 | 61 | 115 | 1.3 | 23
15 | CN1CCN(Cc2ccccc2Cl)C(C2=NCCO2)C1 (configuration not stated) | 0 | 0 | 8 |  | 
16 | N=C(N)C1CN(Cc2ccccc2)CCN1Cc1ccccc1 (configuration not stated) | 65 | 65 | 55 |  | 

Row | Compound | G30 (Rattus norvegicus [1]) | K (Rattus norvegicus [2]) | Delta G (Rattus norvegicus [3]) | logP [4] | G30 (Rattus norvegicus [5])
17 | C=C(C)CN1CCN(CC(C)C)C(C2=NCCN2)C1 (configuration not stated) | 41 | 76 | 53 |  | 
18 | C1CCC(N2CCN(C3CCCC3)C(C3=NCCN3)C2)C1 (configuration not stated) | 103 | 23 | 58 |  | 
19 | c1ccc2c(c1)OCC(C1=NCCN1)O2 (configuration not stated) [IDAZOXAN] | 48 | 79 | 8 |  | 
20 | C=CCN1CCN(CC=C)C(C2=NCCN2)C1 (configuration not stated) | 30 | 35 | 19 |  | 
21 | CC(C)CN1CCN(C)C(C2=NCCN2)C1 (configuration not stated) | 21 | 42 | 40 |  | 
22 | CN1CCN(c2ccccc2Cl)CC1C1=NCCN1 (configuration not stated) | 17 | 60 | 10 |  | 
23 | c1ccc(CN2CCN(Cc3ccccc3)C(CC3=NCCN3)C2)cc1 (configuration not stated) | 0 | 49 |  |  | 
24 | COc1ccccc1CN1CCN(C)CC1CC1=NCCN1 (configuration not stated) | 36 | 53 | 31 |  | 
25 | C1CNC(C2CN(C(C3CC3)C3CC3)CCN2C(C2CC2)C2CC2)=N1 (configuration not stated) | 89 | 41 | 24 |  | 
26 | CCC(C)CN1CCN(CC(C)CC)C(C2=NCCN2)C1 (configuration not stated) | 83 | 82 | 104 | 3.22 | 4.3
27 | CN1CCN(Cc2ccc(Cl)cc2Cl)C(C2=NCCN2C)C1 (configuration not stated) | 75 | 64 | 24 |  | 
28 | CC(C)N1CCN(c2ccccc2)C(C2=NCCN2)C1 (configuration not stated) | 91 | 102 | 11 |  | 
29 | CC(C)(C)CN1CCN(CC(C)(C)C)C(C2=NCCN2)C1 (configuration not stated) | 81 | 67 | 54 |  | 
30 | CC(C)N1CCN(C(C)C)C(CC2=NCCN2)C1 (configuration not stated) | 0 | 79 | 27 |  | 
31 | C=C(C)CN1CCN(CC(=C)C)C(C2=NCCN2)C1 (configuration not stated) | 96 | 117 | 116 | 1.45 | 0
